Measurements reported in ChEMBL document CHEMBL4689842, “EUbOPEN Chemogenomics Library wave 1” (2021).
“And” between values parts separate entries of the source, which are not always exact repeats. Equal values may be shown once.

Assays:
Format in all cases: toxicity, cell-based
Fibroblast [1] = test: Multiplex assay against human fibroblast; details: 10 µM, compound concentration 10 uM
Outline: (§1)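 Tubulin, mitochondrial-mass and membrane-permeability phenotypes are per cents of healthy-nucleus cells. Cells were gated by CellPathfinder machine learning into Hoechst high-intensity objects or normal cells, normal cells into healthy, pyknosed or fragmented nuclei, and pyknosed cells into mitotic or apoptotic. Before that, live cells stained at seeding with Hoechst33342, BioTracker Green Microtubule Cytoskeleton Dye, MitoTracker Red and Annexin V Alexa Fluor 680 were imaged on a CQ1 microscope at 37°C and 5% CO2 after compound addition.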

HEK-293T [2] = test: Multiplex assay against HEK293T; details: human, 10 µM, compound concentration 10 uM; outline: as §1;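 on Population Tubulin-Different-Phenotype (%): share of the cells with healthy nuclei that show this phenotype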
Fibroblast [3] = test: Incucyte cell viability with human fibroblast; details: 10 µM, compound concentration 10 uM; further: filed as whole numbers so only -1 and 0 and 1 occur
U2OS [4] = test: Multiplex assay against U2OS; details: human, 10 µM, compound concentration 10 uM; outline: as §1
HEK-293T [5] = test: Incucyte cell viability with HEK293T; details: human, 10 µM, compound concentration 10 uM; further: filed as whole numbers so only -1 and 0 and 1 occur
U2OS [6] = test: Incucyte cell viability with U2OS; details: human, 10 µM, compound concentration 10 uM; further: filed as whole numbers so only -1 and 0 and 1 occur
[7] = 0 h, replicate number 1, timepoint 0 hours
[8] = 6 h, replicate number 1, timepoint 6 hours
[9] = 12 h, replicate number 1, timepoint 12 hours
[10] = 18 h, replicate number 1, timepoint 18 hours
[11] = 24 h, replicate number 1, timepoint 24 hours

Cn1cncc1[C@@](O)(COc1ccc(C#N)cc1-c1ccc(OC(F)(F)F)cc1)c1ccc(C#N)cc1 [A-108]
Population Apoptotic (%) (Fibroblast [1]; 12 h, replicate 1): 53% and 83%
Population Fragmented Nuclei (%) (Fibroblast [1]; 12 h, replicate 1): 39% and 19%
Population Healthy Nuclei (%) (Fibroblast [1]; 12 h, replicate 1): 44% and 66%
Population Hoechst High Intensity Objects (%) (Fibroblast [1]; 12 h, replicate 1): 15% and 12%
Population Membrane Permeable-Phenotype (%) (Fibroblast [1]; 12 h, replicate 1): 23% and 8%
Population Mitochondria Different-Phenotype (%) (Fibroblast [1]; 12 h, replicate 1): 20% and 7%
Population Mitotic Cells (%) (Fibroblast [1]; 12 h, replicate 1): 46% and 16%
Population Normal (%) (Fibroblast [1]; 12 h, replicate 1): 84% and 87%
Population Pyknosed Nuclei (%) (Fibroblast [1]; 12 h, replicate 1): 15% and 14%
Total Cell Count (Fibroblast [1]; 12 h, replicate 1): 192 and 337
Population Apoptotic (%) (Fibroblast [1]; 12 h, replicate 2): 42% and 57%
Population Fragmented Nuclei (%) (Fibroblast [1]; 12 h, replicate 2): 52% and 61%
Population Healthy Nuclei (%) (Fibroblast [1]; 12 h, replicate 2): 34% and 26%
Population Hoechst High Intensity Objects (%) (Fibroblast [1]; 12 h, replicate 2): 32%
Population Membrane Permeable-Phenotype (%) (Fibroblast [1]; 12 h, replicate 2): 0% and 5%
Population Mitotic Cells (%) (Fibroblast [1]; 12 h, replicate 2): 57% and 42%
Population Normal (%) (Fibroblast [1]; 12 h, replicate 2): 67%
Population Pyknosed Nuclei (%) (Fibroblast [1]; 12 h, replicate 2): 12% and 11%
Population Tubulin-Different-Phenotype (%) (Fibroblast [1]; 12 h, replicate 2): 26% and 52%
Total Cell Count (Fibroblast [1]; 12 h, replicate 2): 82 and 94
Population Apoptotic (%) (Fibroblast [1]; 24 h, replicate 1): 54% and 58%
Population Fragmented Nuclei (%) (Fibroblast [1]; 24 h, replicate 1): 40% and 16%
Population Healthy Nuclei (%) (Fibroblast [1]; 24 h, replicate 1): 47% and 69%
Population Hoechst High Intensity Objects (%) (Fibroblast [1]; 24 h, replicate 1): 11% and 16%
Population Membrane Permeable-Phenotype (%) (Fibroblast [1]; 24 h, replicate 1): 3% and 7%
Population Mitotic Cells (%) (Fibroblast [1]; 24 h, replicate 1): 45% and 41%
Population Normal (%) (Fibroblast [1]; 24 h, replicate 1): 88% and 83%
Population Pyknosed Nuclei (%) (Fibroblast [1]; 24 h, replicate 1): 14%
Total Cell Count (Fibroblast [1]; 24 h, replicate 1): 216 and 318
Population Apoptotic (%) (Fibroblast [1]; 24 h, replicate 2): 50% and 62%
Population Fragmented Nuclei (%) (Fibroblast [1]; 24 h, replicate 2): 50%
Population Healthy Nuclei (%) (Fibroblast [1]; 24 h, replicate 2): 43% and 37%
Population Hoechst High Intensity Objects (%) (Fibroblast [1]; 24 h, replicate 2): 29% and 21%
Population Membrane Permeable-Phenotype (%) (Fibroblast [1]; 24 h, replicate 2): 14% and 16%
Population Mitochondria Different-Phenotype (%) (Fibroblast [1]; 24 h, replicate 2): 66% and 28%
Population Mitotic Cells (%) (Fibroblast [1]; 24 h, replicate 2): 50% and 37%
Population Normal (%) (Fibroblast [1]; 24 h, replicate 2): 70% and 78%
Population Pyknosed Nuclei (%) (Fibroblast [1]; 24 h, replicate 2): 6% and 11%
Population Tubulin-Different-Phenotype (%) (Fibroblast [1]; 24 h, replicate 2): 37% and 52%
Total Cell Count (Fibroblast [1]; 24 h, replicate 2): 88 and 85
Population Apoptotic (%) (HEK-293T [2]; 12 h, replicate 1): 23% and 20%
Population Fragmented Nuclei (%) (HEK-293T [2]; 12 h, replicate 1): 11% and 16%
Population Healthy Nuclei (%) (HEK-293T [2]; 12 h, replicate 1): 51% and 64%
Population Hoechst High Intensity Objects (%) (HEK-293T [2]; 12 h, replicate 1): 11% and 14%
Population Mitochondria Different-Phenotype (%) (HEK-293T [2]; 12 h, replicate 1): 8% and 4%
Population Mitotic Cells (%) (HEK-293T [2]; 12 h, replicate 1): 76% and 79%
Population Normal (%) (HEK-293T [2]; 12 h, replicate 1): 88% and 85%
Population Pyknosed Nuclei (%) (HEK-293T [2]; 12 h, replicate 1): 36% and 18%
Total Cell Count (HEK-293T [2]; 12 h, replicate 1): 827 and 582
Population Apoptotic (%) (HEK-293T [2]; 12 h, replicate 2): 12% and 14%
Population Fragmented Nuclei (%) (HEK-293T [2]; 12 h, replicate 2): 3% and 9%
Population Healthy Nuclei (%) (HEK-293T [2]; 12 h, replicate 2): 77% and 85%
Population Hoechst High Intensity Objects (%) (HEK-293T [2]; 12 h, replicate 2): 4% and 2%
Population Mitochondria Different-Phenotype (%) (HEK-293T [2]; 12 h, replicate 2): 19% and 7%
Population Mitotic Cells (%) (HEK-293T [2]; 12 h, replicate 2): 87% and 85%
Population Normal (%) (HEK-293T [2]; 12 h, replicate 2): 95% and 97%
Total Cell Count (HEK-293T [2]; 12 h, replicate 2): 1209 and 1952
Population Apoptotic (%) (HEK-293T [2]; 24 h, replicate 1): 25% and 12%
Population Fragmented Nuclei (%) (HEK-293T [2]; 24 h, replicate 1): 10% and 12%
Population Healthy Nuclei (%) (HEK-293T [2]; 24 h, replicate 1): 60% and 78%
Population Hoechst High Intensity Objects (%) (HEK-293T [2]; 24 h, replicate 1): 10%
Population Mitochondria Different-Phenotype (%) (HEK-293T [2]; 24 h, replicate 1): 4%
Population Mitotic Cells (%) (HEK-293T [2]; 24 h, replicate 1): 75% and 87%
Population Normal (%) (HEK-293T [2]; 24 h, replicate 1): 89%
Total Cell Count (HEK-293T [2]; 24 h, replicate 1): 759 and 650
Population Apoptotic (%) (HEK-293T [2]; 24 h, replicate 2): 8% and 5%
Population Healthy Nuclei (%) (HEK-293T [2]; 24 h, replicate 2): 73% and 71%
Population Hoechst High Intensity Objects (%) (HEK-293T [2]; 24 h, replicate 2): 4% and 3%
Population Mitochondria Different-Phenotype (%) (HEK-293T [2]; 24 h, replicate 2): 9% and 2%
Population Mitotic Cells (%) (HEK-293T [2]; 24 h, replicate 2): 91% and 95%
Population Normal (%) (HEK-293T [2]; 24 h, replicate 2): 95% and 96%
Population Tubulin-Different-Phenotype (%) (HEK-293T [2]; 24 h, replicate 2): 97%
Total Cell Count (HEK-293T [2]; 24 h, replicate 2): 1251 and 3226
Growth Rate (Fibroblast [3]; [7]): 1
Growth Rate (Fibroblast [3]; [8]): 0
Growth Rate (Fibroblast [3]; [9]): 0
Growth Rate (Fibroblast [3]; [10]): 0
Growth Rate (Fibroblast [3]; [11]): 0
Population Apoptotic (%) (U2OS [4]; 12 h, replicate 1): 38% and 53%
Population Healthy Nuclei (%) (U2OS [4]; 12 h, replicate 1): 70% and 84%
Population Hoechst High Intensity Objects (%) (U2OS [4]; 12 h, replicate 1): 3%
Population Membrane Permeable-Phenotype (%) (U2OS [4]; 12 h, replicate 1): 31% and 17%
Population Mitochondria Different-Phenotype (%) (U2OS [4]; 12 h, replicate 1): 42% and 25%
Population Mitotic Cells (%) (U2OS [4]; 12 h, replicate 1): 61% and 46%
Population Normal (%) (U2OS [4]; 12 h, replicate 1): 96%
Population Pyknosed Nuclei (%) (U2OS [4]; 12 h, replicate 1): 17% and 11%
Total Cell Count (U2OS [4]; 12 h, replicate 1): 188 and 136
Population Apoptotic (%) (U2OS [4]; 12 h, replicate 2): 43% and 50%
Population Healthy Nuclei (%) (U2OS [4]; 12 h, replicate 2): 60% and 90%
Population Hoechst High Intensity Objects (%) (U2OS [4]; 12 h, replicate 2): 19% and 8%
Population Mitochondria Different-Phenotype (%) (U2OS [4]; 12 h, replicate 2): 63% and 21%
Population Mitotic Cells (%) (U2OS [4]; 12 h, replicate 2): 56% and 50%
Population Normal (%) (U2OS [4]; 12 h, replicate 2): 80% and 91%
Total Cell Count (U2OS [4]; 12 h, replicate 2): 101 and 164
Population Fragmented Nuclei (%) (U2OS [4]; 24 h, replicate 1): 8% and 3%
Population Healthy Nuclei (%) (U2OS [4]; 24 h, replicate 1): 74% and 86%
Population Hoechst High Intensity Objects (%) (U2OS [4]; 24 h, replicate 1): 2% and 4%
Population Membrane Permeable-Phenotype (%) (U2OS [4]; 24 h, replicate 1): 29% and 11%
Population Mitochondria Different-Phenotype (%) (U2OS [4]; 24 h, replicate 1): 37% and 20%
Population Mitotic Cells (%) (U2OS [4]; 24 h, replicate 1): 28% and 77%
Population Normal (%) (U2OS [4]; 24 h, replicate 1): 97% and 95%
Population Pyknosed Nuclei (%) (U2OS [4]; 24 h, replicate 1): 17% and 10%
Total Cell Count (U2OS [4]; 24 h, replicate 1): 190 and 184
Population Apoptotic (%) (U2OS [4]; 24 h, replicate 2): 80% and 45%
Population Fragmented Nuclei (%) (U2OS [4]; 24 h, replicate 2): 18%
Population Healthy Nuclei (%) (U2OS [4]; 24 h, replicate 2): 55% and 85%
Population Hoechst High Intensity Objects (%) (U2OS [4]; 24 h, replicate 2): 7%
Population Mitochondria Different-Phenotype (%) (U2OS [4]; 24 h, replicate 2): 75% and 28%
Population Mitotic Cells (%) (U2OS [4]; 24 h, replicate 2): 19% and 54%
Population Normal (%) (U2OS [4]; 24 h, replicate 2): 92%
Population Tubulin-Different-Phenotype (%) (U2OS [4]; 24 h, replicate 2): 73% and 25%
Total Cell Count (U2OS [4]; 24 h, replicate 2): 88 and 199
Growth Rate (HEK-293T [5]; [7]): 1
Growth Rate (HEK-293T [5]; 6 h, replicate number 2, timepoint 6 hours): 0
Growth Rate (HEK-293T [5]; [9]): 1
Growth Rate (HEK-293T [5]; 12 h, replicate number 2, timepoint 12 hours): 0
Growth Rate (HEK-293T [5]; [10]): 0
Growth Rate (HEK-293T [5]; [11]): 0
Growth Rate (U2OS [6]; [7]): 0
Growth Rate (U2OS [6]; [8]): 0
Growth Rate (U2OS [6]; [9]): 1
Growth Rate (U2OS [6]; [10]): 0
Growth Rate (U2OS [6]; [11]): 0
